From ChEMBL document CHEMBL4049407, “Positional Scanning Identifies the Molecular Determinants of a High Affinity Multi-Leucine Inhibitor for Furin and PACE4” (J Med Chem, 2017) come the findings set out here.

Each structure is given as a SMILES string. Active and inactive are the calls of the source. The rule behind the calls is not given here. Peptide text beside a SMILES is read from it. * marks the point of attachment. NH(4-amidinobenzyl) = N=C(N)c1ccc(CN*)cc1

One assay deals with DU-145. Nature of the assay: Antiproliferative activity against human DU145 cells assessed as reduction in metabolic activity at 25 to 100 uM after 72 hrs by MTT assay. The format is functional, cell-based. Summed up:
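First-pass MTT screen of each library peptide on DU145 cells (RPMI 1640, 5% FBS, 1500 cells/well, poly-L-lysine plates). Peptides added 24 h after seeding at 25, 50 and 100 µM in fresh serum medium for 72 h. MTT 1 mg/mL for 4 h; 2-propanol HCl solubilisation. Activity normalised to water vehicle. Mean ± SEM of at least two independent experiments.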
(Tetrazolium assays rely on reduction of a dye to a coloured formazan, in cell work by metabolically active cells.)

In the next assay the target is Furin (Homo sapiens, UniProt P09958). The assay can be described thus: Inhibition of recombinant human furin expressed in drosophila S2 cells using pyrGlu-Arg-Thr-Lys-Arg-7-amido-4-methylcoumarin as substrate after 60 mins by spectrofluorometry method. The format is cell-based. Summed up:
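Human recombinant purified furin at 2 units/100 µL (0.54 nM), in 100 mM HEPES pH 7.5, 1 mM CaCl2, 1 mM β-mercaptoethanol, 1.8 mg/mL BSA. His-containing peptides run instead in 20 mM BisTris pH 6.5 with the same additives. Substrate 100 µM, KM 5.04 µM. Inhibitor 1 nM to 10 µM; 60 min at 37°C. Fluorescence ex 370 / em 460 nm. Ki by Morrison equation; triplicate experiments, mean ± SD.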

For a further assay, the species on record is Homo sapiens. The assay can be described thus: Selectivity index, ratio of Ki for recombinant human furin expressed in drosophila S2 cells to Ki for recombinant human PACE4 expressed in drosophila S2 cells. It is filed as cell-based. The method in brief: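 Ratio Ki(furin)/Ki(PACE4). […] PACE4 buffer was BisTris pH 6.5; furin buffer was HEPES pH 7.5, or BisTris pH 6.5 for His peptides. Ki fitted by Morrison equation from three independent experiments.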

Assay [1] concerns the target T1, Proprotein convertase subtilisin/kexin type 6 (Homo sapiens, UniProt P29122).
T1 sequence (P29122 whole entry): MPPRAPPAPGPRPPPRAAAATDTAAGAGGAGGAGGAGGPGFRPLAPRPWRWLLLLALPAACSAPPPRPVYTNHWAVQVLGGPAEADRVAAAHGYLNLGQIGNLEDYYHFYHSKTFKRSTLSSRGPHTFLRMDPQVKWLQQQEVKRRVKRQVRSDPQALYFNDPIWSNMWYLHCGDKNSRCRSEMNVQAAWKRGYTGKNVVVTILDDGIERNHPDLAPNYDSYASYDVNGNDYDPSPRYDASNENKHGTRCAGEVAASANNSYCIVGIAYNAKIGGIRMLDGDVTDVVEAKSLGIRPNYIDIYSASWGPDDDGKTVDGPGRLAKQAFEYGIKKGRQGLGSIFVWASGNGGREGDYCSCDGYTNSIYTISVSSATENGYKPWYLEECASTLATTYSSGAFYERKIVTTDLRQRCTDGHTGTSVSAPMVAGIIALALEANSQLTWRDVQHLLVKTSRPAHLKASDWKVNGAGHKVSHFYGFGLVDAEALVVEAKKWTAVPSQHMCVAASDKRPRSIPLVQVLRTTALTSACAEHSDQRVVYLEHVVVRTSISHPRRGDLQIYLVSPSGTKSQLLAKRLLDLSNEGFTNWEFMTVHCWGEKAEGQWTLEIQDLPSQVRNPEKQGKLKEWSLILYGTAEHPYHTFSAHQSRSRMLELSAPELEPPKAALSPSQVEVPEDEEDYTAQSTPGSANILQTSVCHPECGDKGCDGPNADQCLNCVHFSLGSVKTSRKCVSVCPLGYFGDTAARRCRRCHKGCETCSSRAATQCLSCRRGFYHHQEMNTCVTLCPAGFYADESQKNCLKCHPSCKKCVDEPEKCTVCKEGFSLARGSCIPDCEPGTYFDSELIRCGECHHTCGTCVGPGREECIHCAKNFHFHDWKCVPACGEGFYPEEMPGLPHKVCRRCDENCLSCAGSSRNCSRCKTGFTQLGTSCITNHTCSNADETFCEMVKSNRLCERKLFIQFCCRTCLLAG
The assay can be described thus: Inhibition of recombinant human PACE4 expressed in drosophila S2 cells using pyrGlu-Arg-Thr-Lys-Arg-7-amido-4-methylcoumarin as substrate after 60 mins by spectrofluorometry method. It is filed as cell-based. The method in brief: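 Human recombinant purified PACE4 at 2 units/100 µL (20.18 nM), in 20 mM BisTris pH 6.5, 1 mM CaCl2, 1.8 mg/mL BSA. Substrate 100 µM, KM 4.035 µM. Inhibitor 1 nM to 10 µM; 60 min at 37°C. Fluorescence ex 370 / em 460 nm. Ki by Morrison tight-binding equation; three independent experiments, mean ± SD.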

Furin, sequence (P09958 whole entry): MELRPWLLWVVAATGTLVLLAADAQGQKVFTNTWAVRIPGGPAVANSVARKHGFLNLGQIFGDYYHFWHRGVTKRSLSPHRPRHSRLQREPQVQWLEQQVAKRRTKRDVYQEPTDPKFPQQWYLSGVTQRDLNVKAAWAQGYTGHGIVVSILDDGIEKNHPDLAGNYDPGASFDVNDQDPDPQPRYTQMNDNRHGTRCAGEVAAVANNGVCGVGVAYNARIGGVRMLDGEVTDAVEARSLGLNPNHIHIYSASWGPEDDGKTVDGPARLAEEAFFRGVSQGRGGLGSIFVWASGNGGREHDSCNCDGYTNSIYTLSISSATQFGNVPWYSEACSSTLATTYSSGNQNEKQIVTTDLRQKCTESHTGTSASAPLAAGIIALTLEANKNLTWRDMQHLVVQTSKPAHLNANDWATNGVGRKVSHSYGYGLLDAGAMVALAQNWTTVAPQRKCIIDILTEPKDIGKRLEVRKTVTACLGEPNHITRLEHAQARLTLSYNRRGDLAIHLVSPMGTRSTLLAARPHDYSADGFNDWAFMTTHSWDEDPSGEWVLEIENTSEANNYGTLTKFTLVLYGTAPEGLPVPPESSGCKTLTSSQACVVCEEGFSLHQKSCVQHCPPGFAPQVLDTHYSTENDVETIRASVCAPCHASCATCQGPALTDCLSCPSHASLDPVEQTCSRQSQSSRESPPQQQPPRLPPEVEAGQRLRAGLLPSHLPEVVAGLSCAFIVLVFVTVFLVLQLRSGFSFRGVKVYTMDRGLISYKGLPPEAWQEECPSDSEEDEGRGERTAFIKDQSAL

The Ki is the dissociation constant of the complex between target and ligand, obtained from inhibition or displacement. In the case of `CC(=O)N[C@@H](CC(C)C)C(=O)N[C@@H](CCCCN)C(=O)N[C@@H](CC(C)C)C(=O)N[C@@H](CC(C)C)C(=O)N[C@@H](CCCNC(=N)N)C(=O)N[C@H](C(=O)N[C@@H](CCCCN)C(=O)NCc1ccc(C(=N)N)cc1)C(C)C` (Ac-LKLLRVK-{NH(4-amidinobenzyl)}), the outcome with DU-145 was inactive. The inhibition constant Ki at Furin is 0.6 nM; in assay [1], 0.5 nM. In the assay listed under Homo sapiens, the Ratio Ki came out at 1.2.

`CC(=O)N[C@@H](Cc1cnc[nH]1)C(=O)N[C@@H](CC(C)C)C(=O)N[C@@H](CC(C)C)C(=O)N[C@@H](CC(C)C)C(=O)N[C@@H](CCCNC(=N)N)C(=O)N[C@H](C(=O)N[C@@H](CCCCN)C(=O)NCc1ccc(C(=N)N)cc1)C(C)C` (Ac-HLLLRVK-{NH(4-amidinobenzyl)}): the outcome with DU-145 was inactive. Moreover, the Ki on Furin was determined as 1.8 nM; in assay [1], 1.3 nM. In addition, the Ratio Ki in the assay filed under Homo sapiens is 1.4.

With `CC(=O)N[C@@H](CC(C)C)C(=O)N[C@@H](CC(C)C)C(=O)N[C@H](C(=O)N[C@@H](CC(C)C)C(=O)N[C@@H](CCCNC(=N)N)C(=O)N[C@H](C(=O)N[C@@H](CCCCN)C(=O)NCc1ccc(C(=N)N)cc1)C(C)C)C(C)C` (Ac-LLVLRVK-{NH(4-amidinobenzyl)}), the outcome with DU-145 was inactive. For the same compound, the inhibition constant Ki on Furin turned out to be 3 nM; in assay [1], 4 nM. In the assay listed under Homo sapiens, the Ratio Ki is 0.8.

In the case of `CC(=O)N[C@@H](CCCNC(=N)N)C(=O)N[C@@H](CC(C)C)C(=O)N[C@@H](CC(C)C)C(=O)N[C@@H](CC(C)C)C(=O)N[C@@H](CCCNC(=N)N)C(=O)N[C@H](C(=O)N[C@@H](CCCCN)C(=O)NCc1ccc(C(=N)N)cc1)C(C)C` (Ac-RLLLRVK-{NH(4-amidinobenzyl)}), the outcome in the assay with DU-145 was inactive. Further, the Ki at Furin came to 1.1 nM; in assay [1], 0.6 nM. For the same compound, the Ratio Ki in the assay filed under Homo sapiens is 1.8.

In the case of `CSCC[C@H](NC(C)=O)C(=O)N[C@@H](CC(C)C)C(=O)N[C@@H](CC(C)C)C(=O)N[C@@H](CC(C)C)C(=O)N[C@@H](CCCNC(=N)N)C(=O)N[C@H](C(=O)N[C@@H](CCCCN)C(=O)NCc1ccc(C(=N)N)cc1)C(C)C` (Ac-MLLLRVK-{NH(4-amidinobenzyl)}), the outcome with DU-145 was inactive. Moreover, the Ki (at Furin; in assay [1]) was 6 nM throughout. Also, the Ratio Ki in the assay listed under Homo sapiens stood at 1.

Consider `CC(=O)N[C@@H](CC(C)C)C(=O)N[C@@H](CC(C)C)C(=O)N[C@@H](CC(C)C)C(=O)N[C@@H](Cc1cnc[nH]1)C(=O)N[C@@H](CCCNC(=N)N)C(=O)N[C@H](C(=O)N[C@@H](CCCCN)C(=O)NCc1ccc(C(=N)N)cc1)C(C)C` (Ac-LLLHRVK-{NH(4-amidinobenzyl)}), for which the result in the assay on DU-145 was inactive. The Ki worked out at 0.9 nM at Furin and 0.4 nM in assay [1]. For the same compound, in the assay filed under Homo sapiens, the Ratio Ki is 2.3.

Regarding `CC(=O)N[C@@H](CC(C)C)C(=O)N[C@@H](CC(N)=O)C(=O)N[C@@H](CC(C)C)C(=O)N[C@@H](CC(C)C)C(=O)N[C@@H](CCCNC(=N)N)C(=O)N[C@H](C(=O)N[C@@H](CCCCN)C(=O)NCc1ccc(C(=N)N)cc1)C(C)C` (Ac-LNLLRVK-{NH(4-amidinobenzyl)}), in the assay with DU-145, the result was inactive. For the same compound, the Ki at Furin stood at 1 nM; in assay [1], 4 nM. Further, the Ratio Ki in the assay filed under Homo sapiens worked out at 0.3.

For the compound `CC(=O)N[C@@H](CC(C)C)C(=O)N[C@@H](CC(C)C)C(=O)N[C@@H](CC(C)C)C(=O)N1CCC[C@H]1C(=O)N[C@@H](CCCNC(=N)N)C(=O)N[C@H](C(=O)N[C@@H](CCCCN)C(=O)NCc1ccc(C(=N)N)cc1)C(C)C` (Ac-LLLPRVK-{NH(4-amidinobenzyl)}), in the assay on DU-145, the outcome was inactive. The Ki on Furin stood at 4 nM; in assay [1], 6 nM. Moreover, the Ratio Ki in the assay filed under Homo sapiens is 0.7.
